Test results as given in ChEMBL document CHEMBL1122502, “9-acridinyl and 2-methoxy-6-chloro-9-acridinyl derivatives of aliphatic di-, tri-, and tetraamines. Chemistry, cytostatic activity, and schistosomicidal activity” (1983).

How the values were obtained:
Assay type in all cases: functional, Mus musculus
[1] = In vitro for cytostatic activity against Cloudman melanoma S91 cells at 1.0 uM concentration.
Outline: (§1)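 Cloudman melanoma S91 cells (doubling time 36 h), 0.1×10^6 per flask, pre-grown 72 h at 37 °C in Ham's F10 with 15% horse serum, 2.5% fetal bovine serum, 8 mM glutamine, penicillin and streptomycin. Medium then replaced with compound at final 0.1, 0.5 or 1.0 μM, with 0.1% DMSO in test and control. After 72 h more, cells trypsinized and counted. Triplicate cultures; cell number given as % of control.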

[2] = Compound was tested in vitro for cytostatic activity against Cloudman melanoma S91 cells at 0.1 uM concentration; outline: as §1
[3] = Compound was tested in vitro for cytostatic activity against Cloudman melanoma S91 cells at 0.5 uM concentration; outline: as §1

Row | SMILES | Cell number (% of control) [1] [%] | Cell number (% of control) [2] [%] | Control [3] [%]
1 | Cl.Cl.c1ccc2c(NCCN3CCNCC3)c3ccccc3nc2c1 | 30 | – | –
2 | CCNCCCCCCNc1c2ccccc2nc2ccccc12.Cl.Cl | 7 | 102 | –
3 | COc1ccc2nc3cc(Cl)ccc3c(NCCCCCCCCNc3c4ccccc4nc4ccccc34)c2c1.Cl.Cl.Cl | 44 | – | –
4 | COc1ccc2nc3cc(Cl)ccc3c(NCCCCCCCCN)c2c1.Cl.Cl.Cl | 86 | – | –
5 | Cl.Cl.c1ccc2c(NCCCCCCNc3c4ccccc4nc4ccccc34)c3ccccc3nc2c1 | 39 | – | –
6 | COc1ccc2nc3cc(Cl)ccc3c(NCCCCCCN)c2c1.Cl.Cl.Cl | 105 | 105 | –
7 | COc1ccc2nc3cc(Cl)ccc3c(NCCCCCCNc3c4ccccc4nc4ccccc34)c2c1.Cl.Cl.Cl | 49 | – | –
8 | COc1ccc2nc3cc(Cl)ccc3c(NCCCCCCNc3c4ccc(Cl)cc4nc4ccc(OC)cc34)c2c1.Cl.Cl.Cl.Cl | 83 | – | –
9 | COc1ccc2nc3cc(Cl)ccc3c(NCCCN3CCN(CCCN)CC3)c2c1.Cl | 78 | – | –
10 | COc1ccc2nc3cc(Cl)ccc3c(NCCCNCCCN)c2c1.Cl | 28 | – | –
11 | Cl.c1ccc2c(NCCCN3CCN(CCCNc4c5ccccc5nc5ccccc45)CC3)c3ccccc3nc2c1 | 2 | 24 | –
12 | COc1ccc2nc3cc(Cl)ccc3c(NCCCNCCCNc3c4ccccc4nc4ccccc34)c2c1.Cl | 3 | 66 | –
13 | COc1ccc2nc3cc(Cl)ccc3c(NCCCN3CCN(CCCNc4c5ccc(Cl)cc5nc5ccc(OC)cc45)CC3)c2c1.Cl | 43 | – | –
14 | Cl.c1ccc2c(NCCCNCCCNc3c4ccccc4nc4ccccc34)c3ccccc3nc2c1 | 31 | 103 | –
15 | COc1ccc2nc3cc(Cl)ccc3c(NCCCN3CCN(CCCNc4c5ccccc5nc5ccccc45)CC3)c2c1.Cl | 20 | 50 | –
16 | Cl.NCCCN1CCN(CCCNc2c3ccccc3nc3ccccc23)CC1 | 3 | 39 | –
17 | COc1ccc2nc3cc(Cl)ccc3c(NCCCNCCCNc3c4ccc(Cl)cc4nc4ccc(OC)cc34)c2c1.Cl | 0 | 85 | 16
18 | Cl.Cl.NCCCCCCNc1c2ccccc2nc2ccccc12 | 95 | – | –
